Source: PubChem
Beta apoptosis – beta cell apoptosis inhibition; INS-1E cytokine-induced death, ATP luminescence, 48 h; percent of positive-control rescue, neutral wells zero; protection from apoptosis, % (no concentration beside the values); 0.8% of 300,000 active; AID 435005;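 active = Every replicate reaches about 75%, or at least half do and their mean reaches it too, limit read from the data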;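 note: 0% = cytokine-treated negative control wells and 100% = positive control rescue; higher means more ATP so stronger rescue from cytokine killing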
SKKanGAS inh – blocks kanamycin growth of S. pyogenes SKKanGAS strain | AID 1662 | BacTiter-Glo, 6 h | inhibition, % at 7.5 µM | 1.3% of 300,000 active;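 active = mean replicate score, as percent of positive control median, at least 50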;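 note: strain carries kanamycin resistance gene driven by streptokinase promoter and grows in 40 µg/ml kanamycin; loss of luminescence reflects streptokinase promoter inhibition or plain growth inhibition; 0% = median of DMSO wells and 100% = positive control at its reference dose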
T cruzi repl – T. cruzi replication inhibition; T. cruzi beta-gal in NIH3T3, luminescence, 90 h; inhibition, % (concentration not given with the values); 1.4% of 300,000 active; AID 1885;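 active = mean inhibition across valid replicates above about 55%, limit read from the data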;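 note: signal also drops with host cell toxicity which is not excluded here; 0% = plate median of DMSO wells and 100% = zero luminescence signal; higher percent means less beta-gal luminescence so fewer parasites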
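Assay system: NIH/3T3 host cells with β-galactosidase reporter T. cruzi; input: 5,000 host fibroblasts per well; compound: single 50 nL compound addition per well in DMSO; timing: ≥90 h infection period, 3 h prior cell attachment; measured by: GalScreen β-gal luminescence, detergent lysis, 60 min; evaluation: percent inhibition of parasite-derived β-gal signal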
Mdm2 MdmX PPI – inhibitors of human Mdm2/MdmX interaction. O15151+Q00987. SaOS-2 split-luciferase Mdm2/MdmX complementation, luminescence. inhibition, % at 8 µM. 3% of 330,000 active. AID 485346;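 active = inhibition of at least 50% at 8 µM in the primary screen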
Target sequence (O15151 whole entry, looked up): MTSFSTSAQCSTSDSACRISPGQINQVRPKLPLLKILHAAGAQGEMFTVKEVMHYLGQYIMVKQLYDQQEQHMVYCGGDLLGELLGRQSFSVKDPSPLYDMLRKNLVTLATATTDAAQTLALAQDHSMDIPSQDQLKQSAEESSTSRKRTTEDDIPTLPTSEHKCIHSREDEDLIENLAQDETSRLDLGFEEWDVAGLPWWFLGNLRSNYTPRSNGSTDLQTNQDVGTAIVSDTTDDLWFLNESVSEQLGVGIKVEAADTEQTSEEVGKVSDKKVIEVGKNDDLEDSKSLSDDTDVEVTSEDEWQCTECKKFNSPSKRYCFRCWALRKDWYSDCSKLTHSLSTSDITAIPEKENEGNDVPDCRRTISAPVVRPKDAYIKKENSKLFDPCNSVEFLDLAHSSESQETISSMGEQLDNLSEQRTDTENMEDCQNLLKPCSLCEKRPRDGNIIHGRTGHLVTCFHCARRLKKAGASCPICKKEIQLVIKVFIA
Target sequence (Q00987 whole entry, looked up): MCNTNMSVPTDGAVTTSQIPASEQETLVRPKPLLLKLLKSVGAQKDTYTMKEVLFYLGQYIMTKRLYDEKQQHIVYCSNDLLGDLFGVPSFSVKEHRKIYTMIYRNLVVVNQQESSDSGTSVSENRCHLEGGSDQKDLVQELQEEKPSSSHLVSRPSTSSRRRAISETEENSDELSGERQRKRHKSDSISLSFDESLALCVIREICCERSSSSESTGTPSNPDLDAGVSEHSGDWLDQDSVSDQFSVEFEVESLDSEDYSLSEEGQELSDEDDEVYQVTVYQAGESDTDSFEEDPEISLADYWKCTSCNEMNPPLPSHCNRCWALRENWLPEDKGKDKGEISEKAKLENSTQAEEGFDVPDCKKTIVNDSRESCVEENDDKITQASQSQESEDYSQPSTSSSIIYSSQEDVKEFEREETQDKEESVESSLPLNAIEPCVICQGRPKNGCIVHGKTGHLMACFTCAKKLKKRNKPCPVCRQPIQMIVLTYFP
CSC inhib – blocks cancer stem cells. cancer stem cell-like cells viability, luminescence. inhibition, % at 7.5 µM. 1.1% of 300,000 active; in the data active = inhibition above about 75%; tested in HMLE shEcad cells
Calb FLC – affects C. albicans growth with fluconazole; C. albicans CaCi-2 (fluconazole-resistant clinical isolate) + fluconazole, Alamar Blue growth, 48 h; growth inhibition, % (concentration not given with the values); 0.57% of 300,000 active;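 active = growth inhibition above about 58% in most replicates, limit read from the data, passing the limit was not always enough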;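 note: all wells also contain fluconazole at 8 µg/ml as a sub-toxic cotreatment; 0% = median of DMSO wells and 100% = median of geldanamycin control wells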
Numbers without * were called inactive. Only some compounds are listed: those with a hit (about 5.7% of all), similar ones and a draw of the others.

Results for O=C(NCC(=O)N(c1ccccc1F)C(C(=O)NC1CCCC1)c1ccncc1)c1ccco1 (stereo not given) ?
Beta apoptosis: 1; SKKanGAS inh: -3; T cruzi repl: 2; Mdm2 MdmX PPI: 23; Calb FLC: 12

How did Nc1nc(NCCOCCO)nc(N2CCCCCC2)c1[N+](=O)[O-] do in these assays?
Beta apoptosis: -1; SKKanGAS inh: 77*; T cruzi repl: -2; Mdm2 MdmX PPI: 2; CSC inhib: -12; Calb FLC: 2

Results for CCCCNc1c(-c2ccc(SC(C)CC)c(OC)c2)nc2ccc(C)cn12 (stereo not given) ?
Beta apoptosis: 53; SKKanGAS inh: 72*; T cruzi repl: 29; Mdm2 MdmX PPI: 50; CSC inhib: 123*; Calb FLC: 17

How did Cc1ccc(NC(=O)c2c(C(F)(F)F)nn(C)c2Cl)cc1C do in these assays?
Beta apoptosis: -4; SKKanGAS inh: 1; T cruzi repl: -1; Mdm2 MdmX PPI: -4; CSC inhib: 0; Calb FLC: -25

How did O=C(CSc1nc2ccccc2s1)N/N=C/c1cc([N+](=O)[O-])ccc1O do in these assays?
Beta apoptosis: -2; SKKanGAS inh: 91*; T cruzi repl: 3; Mdm2 MdmX PPI: 16; CSC inhib: 10; Calb FLC: 7

How did CCN1CCCC1CNC(=O)c1ccc(Sc2ccccc2Cl)c([N+](=O)[O-])c1 (stereo not given) do in these assays?
Beta apoptosis: 9; SKKanGAS inh: 0; T cruzi repl: 28; Mdm2 MdmX PPI: 49; CSC inhib: 74; Calb FLC: -13

What do the screens show for `CCCCN(CC)C(=O)c1cc2c(=O)[nH]c3ccc(C)cc3c2s1`?
Beta apoptosis: 7; SKKanGAS inh: 21; T cruzi repl: 15; Mdm2 MdmX PPI: 42; CSC inhib: 9; Calb FLC: 11

Results for CN1C(=O)/C(=C/c2ccc(OCc3ccc(F)cc3)cc2)NC1=S ?
SKKanGAS inh: -10; T cruzi repl: -3; Mdm2 MdmX PPI: 27; Calb FLC: 0

What do the screens show for `O=C(NNC(=S)NC(=O)c1ccccc1)c1ccc(O)cc1`?
Beta apoptosis: 11; SKKanGAS inh: 74*; T cruzi repl: -18; Mdm2 MdmX PPI: 32; CSC inhib: 8; Calb FLC: 0

How did COc1ccc(-c2nc(Cn3c(SCc4ccc(C)cc4)nc4ccncc43)c(C)o2)cc1OC do in these assays?
Beta apoptosis: 0; SKKanGAS inh: 21; T cruzi repl: 48; Mdm2 MdmX PPI: 27; CSC inhib: 12; Calb FLC: -12

Results for COc1ccccc1Cn1c(/C=C/c2ccccc2)nc2ccccc21 ?
Beta apoptosis: 15; SKKanGAS inh: 15; T cruzi repl: 31; Mdm2 MdmX PPI: -100; CSC inhib: 5; Calb FLC: 3

Results for C=CCn1c(=O)c(C(=O)NCCc2ccccc2)c(O)c2ccccc21 ?
Beta apoptosis: 9; SKKanGAS inh: 2; T cruzi repl: 12; Mdm2 MdmX PPI: -4; CSC inhib: 116*; Calb FLC: -6

Results for O=C(/C=C/c1cn(-c2ccccc2)nc1-c1cccc(Cl)c1)N1CCN(c2ccccn2)CC1 ?
Beta apoptosis: 2; SKKanGAS inh: 40; T cruzi repl: 73*; Mdm2 MdmX PPI: 31; CSC inhib: 21; Calb FLC: 16

What do the screens show for `O=C(C[C@H]1C[C@H](C(=O)N2CCCCC2)[C@@]2(CCc3ccccc3)c3[nH]c4cc(-c5ccco5)ccc4c3CCN2C1=O)NCCC1=CCCCC1`?
Mdm2 MdmX PPI: 39

What do the screens show for `COc1ccccc1C(=O)NNC(=S)NC(=O)c1ccco1`?
Beta apoptosis: 84*; SKKanGAS inh: 65*; T cruzi repl: -18; Mdm2 MdmX PPI: 33; Calb FLC: 7

Results for O=C(CNC1CCN(Cc2ccccc2)CC1)Nc1ccc(S(=O)(=O)N2CCCCC2)cc1 ?
Beta apoptosis: 6; SKKanGAS inh: -13; T cruzi repl: 55*; Mdm2 MdmX PPI: 24; CSC inhib: -11; Calb FLC: -7

Results for CN1CCN(C(=O)CCc2nnc3ccc(N4CCC5(CC4)OCCO5)nn23)CC1 ?
Beta apoptosis: -9; SKKanGAS inh: 2; T cruzi repl: -16; Mdm2 MdmX PPI: 28; CSC inhib: -18; Calb FLC: 30

What do the screens show for `CC(=O)Nc1nc(-c2ccc(Cl)cc2)nc(C)c1C(C)=O`?
Beta apoptosis: -4; SKKanGAS inh: 0; T cruzi repl: -8; Mdm2 MdmX PPI: -6; CSC inhib: -1; Calb FLC: 5

How did Cc1ccc(N(CC(=O)NCc2ccccc2)C(=O)CCC(=O)Nc2ccccn2)cc1 do in these assays?
Beta apoptosis: -6; SKKanGAS inh: -2; T cruzi repl: 11; Mdm2 MdmX PPI: 15; CSC inhib: -16; Calb FLC: -1

Results for O=C(N/N=C/c1cc([N+](=O)[O-])ccc1O)c1cccc2cc[nH]c12 ?
Beta apoptosis: 100*; SKKanGAS inh: 89*; T cruzi repl: 57*; Mdm2 MdmX PPI: 48; CSC inhib: 88*; Calb FLC: -4

Results for O=C(CSc1nc2ccccc2s1)N1N=C(c2cccs2)CC1c1ccc(F)cc1 (stereo not given) ?
Beta apoptosis: 10; SKKanGAS inh: -3; T cruzi repl: 56*; Mdm2 MdmX PPI: 5; CSC inhib: -9; Calb FLC: 16

What do the screens show for `O=[N+]([O-])c1nn(-c2ccccc2)[n+]([O-])c1N1CCN(c2ccccc2F)CC1`?
Beta apoptosis: -4; SKKanGAS inh: -14; T cruzi repl: 57*; Mdm2 MdmX PPI: -8; CSC inhib: -7; Calb FLC: -20

How did CC(=O)c1cccc(NC(=O)C(C)OC(=O)/C=C/c2cccs2)c1 (stereo not given) do in these assays?
Mdm2 MdmX PPI: 10

What do the screens show for `C/C(=N/Nc1nc(-c2ccccc2)cc(-c2ccc(F)cc2)n1)c1cccc(N)c1`?
Beta apoptosis: 79*; SKKanGAS inh: 15; T cruzi repl: 25; Mdm2 MdmX PPI: 42; CSC inhib: 43; Calb FLC: -4

How did O=C(COC(=O)c1cn(-c2ccccc2)nc1-c1ccccc1)c1ccc([N+](=O)[O-])cc1 do in these assays?
Beta apoptosis: 4; SKKanGAS inh: 4; T cruzi repl: 20; Mdm2 MdmX PPI: 17; CSC inhib: 2; Calb FLC: 10

What do the screens show for `COCCNC(=O)CCC1CCN(Cc2ccc(-c3ccccc3)cc2)CC1`?
SKKanGAS inh: 1; T cruzi repl: 58*; Mdm2 MdmX PPI: -4; CSC inhib: -7; Calb FLC: -8

Results for CC(=O)Nc1ccc(S(=O)(=O)N(C)CC(=O)OC2CCCCC2=O)cc1 (stereo not given) ?
Beta apoptosis: -1; Mdm2 MdmX PPI: 6

Results for CCOc1nc2cnccc2n(CC(=O)Nc2ccccc2C(=O)OC)c1=O ?
Beta apoptosis: -5; SKKanGAS inh: 17; T cruzi repl: 5; Mdm2 MdmX PPI: 13; CSC inhib: -10; Calb FLC: -3

What do the screens show for `O=C(NCc1cccnc1)c1sc2cc(Cl)ccc2c1Cl`?
Beta apoptosis: -12; SKKanGAS inh: -12; T cruzi repl: 42; Mdm2 MdmX PPI: 23; CSC inhib: -4; Calb FLC: 3
